Compound activity (PubChem BioAssay)
SR-BI uptake up: SR-BI HDL lipid transfer activation; CHO ldlA[mSR-BI] cells, DiI-HDL uptake fluorescence, 3 h; 100 = double the neutral-control signal; activation, % at 12.5 µM; 320,000 compounds, 0.096% hits;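 active = mean replicate activation of at least 60% and every replicate at or above 60%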
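System: LDL receptor-deficient CHO ldlA cells overexpressing murine SR-BI | Timing: 3 h uptake period with compound, 37 °C | Medium: HEPES-buffered (25 mM, pH 7.4) F12 plus 0.5% BSA | Dosing: Single-point compound dose | Signal: Bottom-read fluorescence, 550/595 nm | Read-out: Retained DiI signal reflecting DiI-HDL uptake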
V-ATPase pHluor: regulators of yeast V-ATPase proton transport | S. cerevisiae, pHLuorin cytosolic pH fluorescence | AID 504577 | 350,000 compounds, 0.37% hits | response, % at 10 µM; in the data active = response mostly above about 7.3%, no sharp cut-off; inactive = mostly below about 5.4%; also: actives read high
NTR1 agonist: NTR1 (human) agonism; P30989; NTR1-U2OS beta-arrestin-GFP spot imaging, agonist mode; activation, % at 20 µM; 330,000 compounds, 0.17% hits; AID 493036;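 active = activation at or above 40% of the spot to cytoplasm intensity ratio, with at least 20 cells analyzed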
Vif imaging: inhibitors of HIV Vif; inhibition, % at 7.49 µM; AID 602346; HEK293T cells, Vif self-association by quenched fluorescence, imaging, 24 h; 340,000 compounds, 0.35% hits; in the data active = inhibition above about 50%, passing the limit was not always enough
SR-BI DiI inh: mouse SR-BI HDL lipid transfer inhibition; ldlA[mSR-BI] CHO cells, DiI-HDL uptake fluorescence, 3 h; inhibition, % at 12.5 µM; 320,000 compounds, 0.96% hits;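 active = mean replicate inhibition of at least 70% and a set share of replicates each scoring 70 or more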
Target sequence (Q61009 whole entry, looked up): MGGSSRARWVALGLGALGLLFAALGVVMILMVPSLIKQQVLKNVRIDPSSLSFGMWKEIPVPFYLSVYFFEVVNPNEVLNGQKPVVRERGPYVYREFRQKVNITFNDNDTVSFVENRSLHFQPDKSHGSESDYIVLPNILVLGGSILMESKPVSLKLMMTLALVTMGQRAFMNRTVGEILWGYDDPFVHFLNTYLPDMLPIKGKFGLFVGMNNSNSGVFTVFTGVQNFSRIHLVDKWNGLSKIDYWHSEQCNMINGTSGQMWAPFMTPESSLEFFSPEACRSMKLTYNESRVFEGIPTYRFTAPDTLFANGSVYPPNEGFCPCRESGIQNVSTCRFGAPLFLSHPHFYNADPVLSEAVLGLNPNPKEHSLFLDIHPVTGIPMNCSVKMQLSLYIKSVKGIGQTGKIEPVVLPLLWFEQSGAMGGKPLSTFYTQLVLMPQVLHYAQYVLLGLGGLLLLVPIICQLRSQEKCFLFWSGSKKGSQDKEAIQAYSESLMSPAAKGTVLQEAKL
CaV13 FRET inh: Primary screen for inhibitors of IQ motif and Ca2+-dependent inactivation inhibitor domain binding in CACNA1D, Förster resonance energy transfer in living cells, … | 340,000 compounds, 0.098% hits | inhibition, % at 12.3 µM | HEK cells, CFP/YFP FRET ICDI-IQ, plate reader, 10 min; percent FRET-ratio fall versus neutral wells;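 active = mean replicate inhibition of at least 30% and at least 1% of replicates passing that level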
Hits are given with their value; 0 = inactive; ? = inconclusive; - = not tested or not shown; ! = repeats disagree. Only some compounds are listed: those with a hit (about 1.7% of all), similar ones and a draw of the others.

SMILES | SR-BI uptake up | V-ATPase pHluor | NTR1 agonist | Vif imaging | SR-BI DiI inh | CaV13 FRET inh
COc1ccc2[nH]c(CN3CCN(CC(C)C)C(CCO)C3)c(C)c2c1 (stereo not given) | 0 | 0 | 0 | 0 | 0 | 0
COc1ccc(/C=C/C(=O)Nc2cccc(S(=O)(=O)N3CCOCC3)c2)cc1OC | 0 | 0 | 0 | 0 | 0 | 0
COc1ccccc1Nc1nc(-c2sc(NC(=O)CC(C)C)nc2C)cs1 | 0 | 0 | 0 | 0 | 0 | 0
C[C@H](CO)N1C[C@H](C)[C@@H](CN(C)Cc2ccc(C(=O)O)cc2)OCCCC[C@H](C)Oc2ccc(NC(=O)CCC(F)(F)F)cc2C1=O | - | - | - | - | - | 0
COc1cc(/C=C(\C#N)c2nc3ccccc3[nH]2)c([N+](=O)[O-])cc1OCc1ccccc1 | 0 | 0 | 0 | 0 | 85 | 0
Cc1cccc(NC(=O)CN2CCN(C(=O)c3ccc(-c4nc5ccccc5s4)o3)CC2)c1C | 0 | 0 | 0 | 0 | 0 | 0
COc1ccc2c(c1)[nH]c1c(N3CCN(Cc4ccc5c(c4)OCO5)CC3)ncnc12 | 0 | 0 | 43 | 0 | 0 | 0
Cc1ccc([N+](=O)[O-])cc1N=Nc1c(-c2ccc([N+](=O)[O-])cc2)[nH]n(C(N)=S)c1=O | 0 | 0 | - | 0 | 80.3 | -
COCc1[nH]nc2c1C(c1ccc3c(c1)OCO3)N(c1ccc(OC)cc1)C2=O (stereo not given) | - | - | - | - | - | 0
COc1ccc(/C=N/n2c(-c3ccc(C)cc3)n[nH]c2=S)cc1OC | 0 | 0 | 0 | 99 | 0 | 0
Cc1cc(C)cc(C(=O)OCC(=O)Nc2ncccn2)c1 | 0 | 0 | 0 | 56 | 0 | 0
Cc1cc(C)nc(SCC(=O)N/N=C/c2cc(C)n(-c3ccccc3C)c2C)n1 | 0 | 0 | 0 | 0 | 85 | 0
C=CCn1cc(F)c(=O)n(CC=C)c1=O | 0 | 0 | 0 | 0 | 0 | 0
Cc1cccc(N2CCN(C(=O)c3ccc4c(c3)NC(=O)C(CSCc3cccc(F)c3)N4)CC2C)c1 (stereo not given) | 0 | 0 | 0 | 61 | 0 | 0
COC(=O)C1=C(C)Nc2nnnn2C1c1ccccc1Cl (stereo not given) | 0 | 0 | 0 | 0 | 0 | -
O=C(NC(=S)Nc1ccc(NC(=O)c2ccccc2)cc1)c1ccc(F)cc1 | 0 | 0 | 0 | 51 | 0 | 0
CN(CC(=O)Nc1ccccc1Br)C(=O)c1cccc(S(=O)(=O)N2CCc3ccccc32)c1 | 0 | 0 | - | 0 | 82 | 0
O=C(O)CCC(=O)N1N=C(c2ccccc2)CC1c1cccs1 (stereo not given) | 0 | 0 | 0 | 0 | 0 | 0
c1ccc(-n2nnc3ccccc32)cc1 | 0 | 0 | 0 | 0 | 0 | 0
COc1ccccc1-n1c(C)c(C(=O)O)c2cc(OC)c3ccccc3c21 | 0 | 0 | 0 | 0 | 0 | 0
O=C(CSc1ccc(S(=O)(=O)N2CCCC2)cn1)Nc1ccc([N+](=O)[O-])cc1C(F)(F)F | 0 | 0 | - | 0 | 0 | 0
COc1ccc(-c2noc(CCC(=O)N3CCN(c4cccc(C)c4C)CC3)n2)cc1 | 0 | 0 | 0 | 0 | 0 | 0
O=C1Nc2ccccc2S/C1=C/Nc1cccc(Cl)c1 | 0 | 0 | 0 | 123 | 0 | 0
CC1CN(c2sc(S(C)(=O)=O)nc2S(=O)(=O)c2ccc(Cl)cc2)CC(C)O1 (stereo not given) | 0 | 13 | 0 | 0 | 0 | 0
O=CC1=C(N2CCOCC2)/C(=C/c2ccc(Cl)cc2)CC1 | 0 | 0 | 0 | 0 | 0 | 0
SMILES | SR-BI uptake up | V-ATPase pHluor | NTR1 agonist | Vif imaging | SR-BI DiI inh | CaV13 FRET inh
COc1cccc(-c2cc(C(=O)Nc3cc(C)n(Cc4ccc(Cl)cc4)n3)no2)c1 | 0 | 0 | 0 | 0 | 0 | 0
COc1ccc2[nH]c(CN3CCN(C(C)C)C(CCO)C3)c(C)c2c1 (stereo not given) | 0 | 0 | 0 | 64 | 0 | 0
OCC(O)C(O)CC1SCCS1 (stereo not given) | 0 | 13 | - | 0 | 0 | 0
Cc1csc(SCCn2c(N3CCN(c4ccccc4)CC3)nc3c2c(=O)[nH]c(=O)n3C)n1 | 0 | 0 | 0 | 56.9 | 0 | -
COc1ccc(N2C[C@@]3(O)CC[C@@H](O)[C@@H](OC)[C@@H]3[C@@](C)(O)[C@@H]2CC=C(C)C)cc1 | - | - | - | - | - | 0
Nc1nnc(SCC(=O)OCc2ccc(F)cc2)s1 | 0 | 0 | 0 | 0 | 0 | 0
CCOC(=O)c1sc(NC(=O)c2cccc(S(=O)(=O)N3CCc4ccccc43)c2)c(C#N)c1C | 0 | 0 | 0 | 0 | 76 | 0
COc1ccc(C(=O)/C=C/Nc2cccc(C)n2)cc1OC | 0 | 0 | 0 | 60 | 0 | -
Cc1ccccc1C(=O)Nc1ccc(C(=O)N/N=C/c2ccc(O)cc2)cc1 | 0 | 0 | 0 | 70 | 0 | 0
CC(=O)c1sc(N/N=C/c2cccc(O)c2)nc1C | - | 0 | 0 | - | - | 0
O=C(O)c1[nH]c2ccccc2c1C(c1cc(Br)ccc1O)c1c(C(=O)O)[nH]c2ccccc12 | 0 | 0 | 0 | 0 | 0 | 144
O=C(c1ccc(S(=O)(=O)c2cccc(Cl)c2)c([N+](=O)[O-])c1)N1CCN(Cc2ccccc2)CC1 | 0 | 0 | 0 | 0 | 0 | 0
O=C(O)CCN1C(=O)NC2(CCCC2)C1=O | 0 | 0 | 0 | ? | 0 | 0
CCN(CC(=O)Nc1ccc(N2CCOCC2)cc1)CC(=O)NC(C)(C)C | 0 | 0 | 0 | 0 | 0 | 0
COCCCN1CC(=O)N2C(c3ccccc3)c3[nH]c4ccccc4c3C[C@H]2C1=O (stereo not given in full) | 0 | 0 | 0 | - | 0 | 0
CCc1ccccc1NC(=O)C1=CN2CCS(=O)(=O)N=C2C=C1 | 0 | 0 | 0 | 0 | 0 | 0
Fc1ccc(NC(=S)Nc2cc(Cl)ccc2Cl)cc1 | 0 | 0 | 0 | 0 | 0 | 0
Cc1ccccc1C(=O)Nc1cccc(NC(=O)c2ccc(F)cc2)c1 | 0 | 0 | 0 | 0 | 79 | 0
O=C(CNC(=O)c1sc2ccccc2c1Cl)NCc1ccc(F)cc1 | 0 | 18 | 0 | 0 | 0 | 0
Cc1cccc(OCC(=O)Nc2ccc(N3CCCC3)cc2)c1C | 0 | 0 | 0 | 0 | 71.2 | 0
COC(=O)c1cc(NC(=O)c2cccc(F)c2)cc(C(=O)OC)c1 | 0 | 0 | 0 | 0 | 78 | 0
CCOc1ncccc1C(=O)OCc1ccccc1 | 0 | 0 | 0 | 51 | 0 | 0
NNC(=O)c1cc(-c2cccs2)nc2ccccc12 | - | 0 | 0 | 0 | - | 0
Cc1ccccc1S(=O)(=O)NC(=O)C1(C)CCN1C(=O)CCc1cccs1 (stereo not given) | - | - | - | 67.7 | - | 0
CCc1nc2ccc(C(=O)Nc3ccc(NC(C)=O)cc3)cc2nc1CC | 0 | 0 | 0 | 0 | 83 | 0
O=C(/C=C/c1ccco1)Nc1ccc(Oc2ccc(Cl)cc2)cc1 | 0 | 0 | 0 | 62.8 | 0 | -
CCOC(=O)c1c(C)n(OCc2ccccc2)c2ccc3c(no[n+]3[O-])c12 | 0 | 0 | 0 | 0 | 86 | 0
CN(c1ccccc1)c1nccc(=O)[nH]1 | 0 | 0 | 0 | 0 | 0 | 0
Cc1ccc(C2=NN(CC(=O)O)C(=O)CC2)cc1 | 0 | 0 | 0 | 0 | 0 | 0
